Test results reported in ChEMBL document CHEMBL5154895, “Mechanistic Studies and In Vivo Efficacy of an Oxadiazole-Containing Antibiotic” (J Med Chem, 2022).
Values after ≈ are worked out from the molar mass of the structure shown. Active and inactive are the calls of the source. The calls are words filed in the database; no cut-off is given here.

Assays:
Format in all cases: functional
Streptococcus pneumoniae = assay: Antibacterial activity against cephalosporin-resistant Streptococcus pneumoniae ATCC 51916 assessed as inhibition of bacterial growth incubated for 18 to 20 hrs by broth microdilution method; conditions: time 18-20 hrs
Summary of the method: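 Broth microdilution per CLSI. S. pneumoniae was diluted to about 5×10^5 CFU/mL in TSB and incubated with serial dilutions of agent at 37 °C for 18–20 h under 5% CO2. MIC was read visually as the lowest concentration completely inhibiting growth.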

Staphylococcus aureus [1] = assay: Antibacterial activity against methicillin-resistant Staphylococcus aureus NRS 385 assessed as inhibition of bacterial growth incubated for 18 to 20 hrs by broth microdilution method; conditions: time 18-20 hrs
Summary of the method: (§1)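 Broth microdilution per CLSI. Inoculum was set to 0.5 McFarland and diluted in CAMHB to about 5×10^5 CFU/mL. Serial dilutions of agent were incubated aerobically at 37 °C for 18–20 h. MIC was read visually as the lowest concentration with complete growth inhibition.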

Staphylococcus aureus [2] = assay: Antibacterial activity against vancomycin-resistant Staphylococcus aureus 10 assessed as inhibition of bacterial growth incubated for 18 to 20 hrs by broth microdilution method; conditions: time 18-20 hrs; summary of the method: as §1
[3] = test system: Staphylococcus epidermidis; assay: Antibacterial activity against Staphylococcus epidermidis NRS 101 assessed as inhibition of bacterial growth incubated for 18 to 20 hrs by broth microdilution method; conditions: time 18-20 hrs
Summary of the method: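 Broth microdilution per CLSI. Inoculum at 0.5 McFarland, diluted in cation-adjusted Mueller Hinton broth to about 5 × 10^5 CFU/mL. Serial compound dilutions incubated aerobically at 37° C for 18–20 hours. MIC taken as the lowest concentration completely inhibiting visible growth.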

Streptococcus pyogenes = assay: Antibacterial activity against Streptococcus pyogenes MGAS 1882 assessed as inhibition of bacterial growth incubated for 18 to 20 hrs by broth microdilution method; conditions: time 18-20 hrs
Summary of the method: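 Broth microdilution with a 0.5 McFarland inoculum diluted in tryptic soy broth to about 5 × 10^5 CFU/mL. Serial compound dilutions incubated aerobically at 37° C for 18–20 hours. MIC read visually as the lowest concentration with no growth.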

Enterococcus faecalis = assay: Antibacterial activity against vancomycin-resistant Enterococcus faecalis ATCC 51299 assessed as inhibition of bacterial growth incubated for 18 to 20 hrs by broth microdilution method; conditions: time 18-20 hrs
Summary of the method: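 Broth microdilution per CLSI. Enterococci were diluted to about 5×10^5 CFU/mL in TSB and incubated aerobically with serial dilutions of agent at 37 °C for 18–20 h. MIC was read visually as the lowest concentration with no visible growth.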

Staphylococcus aureus [4] = assay: Downregulation of LukS-PV protein expression in Staphylococcus aureus assessed as log2 of fold change in protein level measured after 2 hrs by LC-MS/MS analysis relative to control
Summary of the method: (§2)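 S. aureus ATCC 25923 at OD600 0.6 was treated with compound or DMSO for 2 h at 37 °C, normalised to OD600 1.1, and washed in PBS. Cells were pressure-lysed in 100 mM ammonium bicarbonate, then acetone-precipitated, reduced with DTT, alkylated with iodoacetamide, and digested with trypsin/Lys-C. Peptides were desalted and run on LC-MS/MS. Label-free quantitation used proteins present in all 3 samples, filtered at p<0.05 against DMSO.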

Staphylococcus aureus [5] = assay: Downregulation of EsxA protein expression in Staphylococcus aureus assessed as log2 of fold change in protein level measured after 2 hrs by LC-MS/MS analysis relative to control; summary of the method: as §2
Staphylococcus aureus [6] = assay: Downregulation of SdrD protein expression in Staphylococcus aureus assessed as log2 of fold change in protein level measured after 2 hrs by LC-MS/MS analysis relative to control; summary of the method: as §2
Staphylococcus aureus [7] = assay: Downregulation of LipA protein expression in Staphylococcus aureus assessed as log2 of fold change in protein level measured after 2 hrs by LC-MS/MS analysis relative to control; summary of the method: as §2
Staphylococcus aureus [8] = assay: Downregulation of AdhE protein expression in Staphylococcus aureus assessed as log2 of fold change in protein level measured after 2 hrs by LC-MS/MS analysis relative to control; summary of the method: as §2
Staphylococcus aureus [9] = assay: Upregulation of DefA protein expression in Staphylococcus aureus assessed as log2 of fold change in protein level measured after 2 hrs by LC-MS/MS analysis relative to control
Summary of the method: (§3)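 S. aureus ATCC 25923 at OD600 0.6 exposed to compound or DMSO control for 2 h at 37°C, normalized to OD600 1.1 and PBS-washed. Cells were pressure-cycling lysed in 100 mM ammonium bicarbonate, and 50 μg protein was acetone-precipitated, reduced and alkylated, then Trypsin/Lys-C digested and C18-desalted. About 1 μg peptides went to LC-MS/MS. Label-free quantitation kept proteins present in all 3 samples, filtered at p <0.05.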

Staphylococcus aureus [10] = assay: Downregulation of PgsA gene expression in Staphylococcus aureus ATCC 25923 assessed as reduction in […] at 0.25 ug/ml incubated for 2 hrs by RT-PCR analysis; conditions: dose 0.25 µg/ml
Summary of the method: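 S. aureus ATCC 25923 at OD600 0.6 was treated in triplicate with 0.25 μg/mL compound or DMSO for 2 h at 37 °C and pelleted. Total RNA was analysed by real-time RT-PCR with pgsA primers, normalised to 16S rRNA. Significance was tested by Student's t-test.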

Staphylococcus aureus [11] = assay: Downregulation of aureolysin protein expression in Staphylococcus aureus measured after 2 hrs by LC-MS/MS analysis; summary of the method: as §2
Staphylococcus aureus [12] = assay: Upregulation of glycine cleavage system protein H expression in Staphylococcus aureus measured after 2 hrs by LC-MS/MS analysis; summary of the method: as §3
Staphylococcus aureus [13] = assay: Upregulation of CHAP domain-containing protein expression in Staphylococcus aureus measured after 2 hrs by LC-MS/MS analysis; summary of the method: as §3
Staphylococcus aureus [14] = assay: Upregulation of acyl phosphatase expression in Staphylococcus aureus measured after 2 hrs by LC-MS/MS analysis; summary of the method: as §3
Staphylococcus aureus [15] = assay: Upregulation of dihydroxyacetone kinase subunit L expression in Staphylococcus aureus measured after 2 hrs by LC-MS/MS analysis; summary of the method: as §3
Staphylococcus aureus [16] = assay: Upregulation of siderophore biosynthesis protein SbnF in Staphylococcus aureus measured after 2 hrs by LC-MS/MS analysis; summary of the method: as §3
Staphylococcus aureus [17] = assay: Downregulation of DNA recombination protein RecF expression in Staphylococcus aureus measured after 2 hrs by LC-MS/MS analysis; summary of the method: as §2
Staphylococcus aureus [18] = assay: Downregulation of PTS mannose transporter subunit IIABC protein expression in Staphylococcus aureus measured after 2 hrs by LC-MS/MS analysis; summary of the method: as §2
Staphylococcus aureus [19] = assay: Downregulation of copper-translocating P-type ATPase protein expression in Staphylococcus aureus measured after 2 hrs by LC-MS/MS analysis; summary of the method: as §2
Staphylococcus aureus [20] = assay: Downregulation of DNA-binding response regulator protein expression in Staphylococcus aureus measured after 2 hrs by LC-MS/MS analysis; summary of the method: as §2
Staphylococcus aureus [21] = assay: Downregulation of molybdenum ABC transporter ATP-binding protein expression in Staphylococcus aureus measured after 2 hrs by LC-MS/MS analysis; summary of the method: as §3
Staphylococcus aureus [22] = assay: Downregulation of threonine synthase protein expression in Staphylococcus aureus measured after 2 hrs by LC-MS/MS analysis; summary of the method: as §3
Staphylococcus aureus [23] = assay: Downregulation of peptidase protein expression in Staphylococcus aureus measured after 2 hrs by LC-MS/MS analysis; summary of the method: as §3
Staphylococcus aureus [24] = assay: Downregulation of holo-ACP synthase protein expression in Staphylococcus aureus measured after 2 hrs by LC-MS/MS analysis; summary of the method: as §2

SMILES: CC1CC(C)CN(S(=O)(=O)c2ccc(C(=O)Nc3nnc(-c4ccc(C(F)(F)F)cc4)o3)cc2)C1 (configuration not stated)
- MIC (Streptococcus pneumoniae): 0.06 µg/mL (≈ 0.118 µM)
- MIC (Staphylococcus aureus [1]): 0.25 µg/mL (≈ 0.492 µM)
- MIC (Staphylococcus aureus [2]): 0.25 µg/mL (≈ 0.492 µM)
- MIC [3]: 0.25 µg/mL (≈ 0.492 µM)
- MIC (Streptococcus pyogenes): 0.06 µg/mL (≈ 0.118 µM)
- MIC (Enterococcus faecalis): 0.25 µg/mL (≈ 0.492 µM)
- log2FC (Staphylococcus aureus [4]): -3.7
- log2FC (Staphylococcus aureus [5]): -2
- log2FC (Staphylococcus aureus [6]): -2
- log2FC (Staphylococcus aureus [7]): -2
- log2FC (Staphylococcus aureus [8]): -2.5
- log2FC (Staphylococcus aureus [9]): 2
- Activity (Staphylococcus aureus [10]): Active
- Activity (Staphylococcus aureus [11]): Active
- Activity (Staphylococcus aureus [12]): Active
- Activity (Staphylococcus aureus [13]): Active
- Activity (Staphylococcus aureus [14]): Active
- Activity (Staphylococcus aureus [15]): Active
- Activity (Staphylococcus aureus [16]): Active
- Activity (Staphylococcus aureus [17]): Active
- Activity (Staphylococcus aureus [18]): Active
- Activity (Staphylococcus aureus [19]): Active
- Activity (Staphylococcus aureus [20]): Active
- Activity (Staphylococcus aureus [21]): Active
- Activity (Staphylococcus aureus [22]): Active
- Activity (Staphylococcus aureus [23]): Active
- Activity (Staphylococcus aureus [24]): Active
